Laboratory results: ChEMBL document CHEMBL1130028, “A comparison of structure-activity relationships between spermidine and spermine analogue antineoplastics” (J Med Chem, 1997)

Assays:
L1210 [1] = assay: Growth inhibitory activity against L1210 cells (48h); assay type: functional, cell-based; conditions: Mus musculus, L1210, 48 h
How it was run: (§1)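 Murine L1210 leukemia cells were kept in log growth in RPMI-1640 with 10% fetal calf serum or NuSerum, HEPES-MOPS buffer and 1 mM aminoguanidine. IC50 is the concentration giving 50% of untreated control growth, as the mean of at least two experiments.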

[2] = The chronic lethal dose administered as intraperitoneal injection in mice; assay type: ADME; conditions: mouse, in vivo, ip
How it was run: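 Female CD-1 mice, 10–12 weeks old. Analogue given as hydrochloride salt by ip injection three times daily for 6 days (18 doses). Appetite, weight and appearance monitored daily, and lethality scored 10 days after the final dose.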

L1210 [3] = assay: Percentage of spermine (after 48 hr exposure to 100 uM) in L1210 cells.; assay type: functional, Mus musculus
How it was run: (§2)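 Log-phase L1210 cells were treated for 48 h with analogue at two concentrations. Cells were washed twice in cold RPMI-1640 and extracted with 0.6 N HClO4. Putrescine, spermidine and spermine were quantified by HPLC of dansyl derivatives and given as percent of untreated controls. Runs were in triplicate with untreated controls.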

L1210 [4] = assay: Growth inhibitory activity against L1210 cells (96h); assay type: functional, cell-based; conditions: Mus musculus, L1210, 96 h; how it was run: as §1
[5] = target: T1, S-adenosylmethionine decarboxylase proenzyme 1 (Mus musculus) (UniProt P0DMN7); assay: Effect on S-Adenosyl-methionine decarboxylase (AdoMetDC) tested at 1 uM at 6 hour in L1210 cells; assay type: functional, cell-based
T1 sequence (whole entry): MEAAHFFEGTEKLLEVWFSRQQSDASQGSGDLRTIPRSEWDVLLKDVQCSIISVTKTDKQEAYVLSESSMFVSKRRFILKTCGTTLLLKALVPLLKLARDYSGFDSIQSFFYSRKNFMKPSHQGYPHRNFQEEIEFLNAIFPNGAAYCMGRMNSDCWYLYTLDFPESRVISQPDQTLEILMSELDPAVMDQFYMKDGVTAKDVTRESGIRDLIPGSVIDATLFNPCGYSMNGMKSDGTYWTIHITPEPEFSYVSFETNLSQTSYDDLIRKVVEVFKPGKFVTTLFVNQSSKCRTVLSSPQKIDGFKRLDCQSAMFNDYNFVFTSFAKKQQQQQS
How it was run: (§3)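 L1210 cells were exposed to 1 μM analogue, for 4 h (ODC) or 6 h (AdoMetDC). Activity was measured as 14CO2 released from [14C]carboxyl-labelled L-ornithine (ODC) or S-adenosyl-L-methionine (AdoMetDC) and given as percent of untreated control. Each run included DEHSPM-treated positive controls. Values are the mean of at least three experiments.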

L1210 [6] = assay: Percentage of putrescine after 48 hr exposure to the compound (500 uM ) in L1210 cells; assay type: functional, Mus musculus; how it was run: as §2
L1210 [7] = assay: Percentage of putrescine (after 48 hr exposure to 100 uM) in L1210 cells.; assay type: functional, Mus musculus; how it was run: as §2
[8] = Effect on ornithine decarboxylase (ODC) tested at 1 uM at 4 hour in L1210 cells; assay type: functional, Mus musculus; how it was run: as §3
L1210 [9] = assay: Percentage of spermidine (after 48 hr exposure to 500 uM) in L1210 cells.
[10] = target: Spermidine/spermine N(1)-acetyltransferase (SAT) (Mus musculus) (UniProt Q6P8J2+P48026); assay: Effect on Spermidine/Spermine-Acetyltransferase (SSAT ) at 10 uM at 48 hour in L1210 cells; assay type: functional, cell-based
Spermidine/spermine N(1)-acetyltransferase (SAT) (Mus musculus), sequence (P48026 whole entry, looked up): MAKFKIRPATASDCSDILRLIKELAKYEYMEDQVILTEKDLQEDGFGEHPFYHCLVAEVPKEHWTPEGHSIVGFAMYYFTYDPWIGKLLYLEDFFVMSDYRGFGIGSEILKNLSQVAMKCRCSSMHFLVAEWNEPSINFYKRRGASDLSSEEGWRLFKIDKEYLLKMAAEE
Spermidine/spermine N(1)-acetyltransferase (SAT) (Mus musculus), sequence (Q6P8J2 whole entry, looked up): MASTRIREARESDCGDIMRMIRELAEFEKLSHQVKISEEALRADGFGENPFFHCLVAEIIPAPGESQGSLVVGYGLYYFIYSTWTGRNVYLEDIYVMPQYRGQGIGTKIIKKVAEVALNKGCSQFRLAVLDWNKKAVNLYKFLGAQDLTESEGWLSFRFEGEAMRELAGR
How it was run: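 L1210 cells were exposed to 10 μM triamine for 48 h. SSAT activity was taken as [14C]N1-acetylspermidine formed from spermidine and [14C]acetyl-CoA, given as percent of untreated control. DENSPM-treated cells served as positive control. Values are the mean of at least three experiments.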

L1210 [11] = assay: Percentage of spermidine (after 48 hr exposure to 100 uM) in L1210 cells.
L1210 [12] = assay: Percentage of spermine (after 48 hr exposure to 500 uM) in L1210 cells.; assay type: functional, Mus musculus; how it was run: as §2
[13] = Binding affinity values for polyamine transporter was determined
L1210 [14] = assay: Percentage of putrescine after 48 hr exposure to the compound (100(3)uM ) in L1210 cells; assay type: functional, Mus musculus; how it was run: as §2
L1210 [15] = assay: Percentage of spermidine after 48 hr of exposure to the compound (100(3)uM ) in L1210 cells; assay type: functional, Mus musculus; how it was run: as §2
L1210 [16] = assay: Percentage of putrescine after 48 hr exposure to the compound (500(15)uM ) in L1210 cells; assay type: functional, Mus musculus; how it was run: as §2
L1210 [17] = assay: Percentage of spermidine after 48 hr of exposure to the compound (500(15)uM ) in L1210 cells; assay type: functional, Mus musculus; how it was run: as §2
L1210 [18] = assay: Intracellular levels in L1210 cells following 500 uM exposure.; assay type: functional, Mus musculus
How it was run: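 L1210 cells were grown 48 h in medium containing 500 μM analogue. Cellular contents were analysed by HPLC of dansyl derivatives and given as pmol/10^6 cells, as parent drug and metabolites with the % of total drug in the cell.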

L1210 [19] = assay: Percentage of spermine after 48 hr exposure to the compound (500(15)uM ) in L1210 cells; assay type: functional, Mus musculus
How it was run: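 Log-phase murine L1210 leukemia cells (RPMI-1640, 10% fetal calf serum or NuSerum, HEPES-MOPS buffer, 1 mM aminoguanidine) exposed 48 h to analogue at two concentrations. Cells washed twice in cold RPMI-1640 and extracted with 0.6 N HClO4. Spermine in extracts quantified by HPLC of DANSYL derivatives and expressed as percent of untreated controls. Triplicate flasks per condition.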

Compound | IC50 (L1210 [1]) | LD50 [2] | Polyamine (L1210 [3]) | IC50 (L1210 [4]) | AdoMetDC [5] | Polyamine (L1210 [6]) | Polyamine (L1210 [7]) | ODC [8] | Spermidine % (L1210 [9]) | SSAT [10] | Spermidine % (L1210 [11]) | Polyamine (L1210 [12]) | Ki [13] | Polyamine (L1210 [14]) | Polyamine (L1210 [15]) | Polyamine (L1210 [16]) | Polyamine (L1210 [17]) | Picoequivalents of amine/10e6 cells (L1210 [18]) | Polyamine (L1210 [19])
CCNCCCCCNCCCCNCCCCCNCC | 0.4 µM | 36 mg/kg/day |  |  |  |  |  |  |  |  |  |  |  |  |  |  |  |  | 
NCCCCCNCCCCCN | 100 µM |  | 33% | 0.4 µM | 88% | 0% | 0% | 16% | 0% | 90% | 0% | 20% | 14 µM |  |  |  |  |  | 
CCCNCCCCNCCCNCCC | > 100 µM |  |  | 33 µM | 107% |  |  | 75% |  | 1030% |  |  | 26 µM | 6% | 35% | 0% | 12% | 15330 | 99%
NCCCCNCCCCN | > 100 µM |  | 32% | 3 µM | 54% |  | 0% | 11% | 2% | 430% | 4% | 21% | 3.4 µM |  |  |  |  |  | 
CCNCCCCNCCCN | > 100 µM |  | 84% | 40 µM | 54% | 0% | 0% | 17% | 15% | 400% | 26% | 61% | 7 µM |  |  |  |  | 17990 | 
NCCCCCNCCCCN | > 100 µM |  | 53% | 0.18 µM | 57% |  | 0% | 19% | 0% | 410% | 1% | 35% | 1.4 µM |  |  |  |  |  | 
CCNCCCNCCCCN | > 100 µM |  | 80% | 4 µM | 58% | 0% | 0% | 10% | 14% | 430% | 25% | 53% | 8.6 µM |  |  |  |  | 16990 | 
CCNCCCNCCCN | > 100 µM |  |  | > 100 µM | 58% |  |  | 42% |  | 390% |  |  | 34 µM |  |  |  |  |  | 
CCCNCCCCNCCCCNCCC | > 100 µM |  |  | 6 µM | 123% | 0% | 0% | 86% | 7% | 420% | 19% |  | 67 µM |  |  |  |  | 15990 | 
NCCCCNCCCN [SPERMIDINE] | > 100 µM |  |  | > 100 µM | 43% | 0% | 0% | 16% |  | 160% |  |  | 2.2 µM |  |  |  |  |  | 
CNCCCCNCCCNC | > 100 µM |  | 58% | 1.7 µM | 68% | 0% | 0% | 22% | 0% | 270% | 5% | 54% | 5.1 µM |  |  |  |  | 16090 | 
CNCCCCNCCCCNC | > 100 µM |  |  | 0.9 µM | 86% | 0% | 0% | 20% | 0% | 510% | 3% |  | 5.5 µM |  |  |  |  | 20340 | 
CCCNCCCCCNCCCCCNCCC | > 100 µM |  | 97% | 6 µM | 123% | 51% | 59% | 73% | 69% | 90% | 73% |  | 87 µM |  |  |  |  | 13910 | 
CCCNCCCCCNCCCCNCCC | 100 µM |  |  | 1.2 µM | 86% | 0% | 0% | 83% | 31% | 80% | 40% |  | 75 µM |  |  |  |  | 15150 | 
CCCNCCCCNCCCCN | 100 µM |  | 82% | 0.6 µM | 59% | 0% | 0% | 20% | 0% | 570% | 2% | 66% | 5 µM |  |  |  |  | 20550 | 
CCCNCCCNCCCNCCC | > 100 µM |  | 96% | 60 µM | 99% | 68% | 70% | 100% | 71% | 220% | 76% |  | 125 µM |  |  |  |  | 15010 | 
CCCNCCCNCCCN | > 100 µM |  | 56% | 100 µM | 38% | 0% | 0% | 33% | 15% | 470% | 29% | 49% | 33 µM |  |  |  |  | 17710 | 
CCCNCCCCNCCCN | > 100 µM |  |  | 55 µM | 64% | 0% | 0% | 14% | 16% | 500% | 33% | 95% | 8.5 µM |  |  |  |  | 19590 | 
CCNCCCCNCCCCCNCCCCNCC |  | 48 mg/kg/day |  |  |  |  |  |  |  |  |  |  |  |  |  |  |  |  | 
CCCNCCCNCCCCN | > 100 µM |  | 90% | 28 µM | 56% | 0% | 0% | 18% | 15% | 1200% | 25% | 72% | 3 µM |  |  |  |  | 18250 | 
CNCCCNCCCNC | > 100 µM |  | 58% | 4.8 µM | 41% | 0% | 0% | 17% | 6% | 250% | 9% | 48% | 60 µM |  |  |  |  | 18400 | 
